In data set [1] the test system is SH-SY5Y. As to the kind of experiment: Cytotoxicity against human SH-SY5Y cells 10^-8 to 10^-4 M after 72 hrs by LDH release assay. It is filed as cell-based. In short, it runs like this:
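SH-SY5Y cells grown in DMEM with 10% FBS, then seeded at 15000 per well in 1% FBS a day ahead. Treated with 10^-8 to 10^-4 M (water-dissolved) for 72 h, with vehicle controls and triton as positive control. LDH in medium read at 490 nm, expressed as % of vehicle-treated cells. Dunnett's test after one-way ANOVA.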
On the technique in general: LDH leaks from cells whose membrane has failed.

Data set [2] deals with HepG2. As to the kind of experiment: Cytotoxicity against human HepG2 cells assessed as effect on cell viability at 10 to 250 uM after 24 hrs by neutral red assay. The note with it: hepg2, 24 h. It is filed as cell-based. Summed up:
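HepG2 cells seeded at 5 × 10^4 per well, then after 24 h given medium with 10–250 μM for 24 h. Viability by neutral red staining, OD 570 nm. Results are % of control ± SEM, three independent experiments.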

Data set [3] deals with Mus musculus. The data set is described as follows: Anticonvulsant activity in mouse assessed as protection against maximal electroshock-induced seizures at 100 mg/kg, ip. It is filed as functional, organism-based. Summed up: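 Mice dosed ip; maximal seizures induced by auricular electroshock (25 mA, 500 V, 50 Hz, 0.2 s). Endpoint: hind-limb tonic extension; animals without it scored protected. Read-out is number protected over number tested.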

The test system of data set [4] is SH-SY5Y. The data set is described as follows: Potentiation of H2O2-induced cytotoxicity against human SH-SY5Y cells at 10^-5 M after 72 hrs by LDH release assay. The note with it: 10 µM. It is filed as cell-based. In short, it runs like this:
(§1)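 SH-SY5Y cells in 1% FBS given 10^-8 to 10^-5 M for 72 h, with H2O2 (0.5 mM) added for the last 24 h. LDH released into medium measured at 490 nm and normalized to vehicle cells without H2O2. Dunnett's test after one-way ANOVA.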

In data set [5] the test system is Mus musculus. As to the kind of experiment: Toxicity in mouse at 100 mg/kg, ip measured during maximal electroshock seizure test. In kind it is organism-based. The note with it: in vivo. In general terms: The maximal electroshock test induces tonic seizures with an electrical stimulus.
Data set [6] deals with Mus musculus. As to the kind of experiment: Neurotoxicity in mouse assessed as motor impairment by measuring loss of coordination at 69 mg/kg, ip measured for 60 secs by chimney test relative to control. The note with it: in vivo, 1 min. In kind it is toxicity, organism-based. Summed up: (§2)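 Mice dosed ip; trained, selected animals placed in a horizontal tube 25 cm long and 2.5 cm in diameter, then tube reversed so mice must climb out backward. Read-outs: escape time (s) ± SEM and % animals losing coordination versus control. Unpaired t test.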

Data set [7] can be described thus: Cytotoxicity against mouse CRL-2541 cells assessed as effect on cell viability at 10 to 250 uM after 24 hrs by MTT assay. In kind it is cell-based. For orientation: Tetrazolium dyes change colour on reduction, which living cells bring about.
Data set [8] can be described thus: Protection index, ratio of TD50 for neurotoxicity in ip dosed mouse by rotarod test to ED50 for anticonvulsant activity in mouse by maximal electroshock seizure test. The note with it: in vivo, read-out: Ratio TD50/ED50. It is filed as toxicity, organism-based.
The subject of data set [9] is SH-SY5Y. As to the kind of experiment: Cytotoxicity against human SH-SY5Y cells 10^-8 to 10^-4 M after 24 hrs by MTT assay. In kind it is cell-based.
The test system of data set [10] is Mus musculus. The data set is described as follows: Neurotoxicity in mouse assessed as motor impairment by measuring time of escaping from chimney at 69 mg/kg, ip measured for 60 secs (reference value: 8.87 +/- 1.79 secs). The note with it: in vivo, 1 min. In kind it is toxicity, organism-based. Summed up:
as §2

The test system of data set [11] is Mus musculus. As to the kind of experiment: Analgesic activity in mouse assessed as decrease in time of paw licking during phase 2 at 69 mg/kg, ip measured for 15 to 30 mins by formalin test relative to control. In kind it is functional. On the set-up: scale not given: the % may be the effect or the level left. In short, it runs like this:
(§3)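 Formalin test in mice: 20 μL of 5% formalin injected intraplantarly into the right hind paw. Each mouse was observed alone in a glass beaker for 30 min. Time (s) spent licking or biting the injected paw was recorded at 0–5 min (acute phase) and 15–30 min (inflammatory phase).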

Data set [12] deals with HepG2. As to the kind of experiment: Cytotoxicity against human HepG2 cells assessed as effect on cell viability at 10 to 250 uM after 24 hrs by MTT assay. In kind it is cell-based. The note with it: hepg2, 24 h. In short, it runs like this: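 HepG2 cells grown in MEM with 10% FBS (37 °C, 5% CO2) and seeded at 1 × 10^4. After overnight culture, exposed to 10–250 μM for 24 h. MTT for 3 h, formazan dissolved, OD 570 nm. Viability is % of control ± SEM from three independent experiments.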

The subject of data set [13] is Mus musculus. As to the kind of experiment: Anticonvulsant activity in mouse assessed as increase in electroconvulsive threshold at 30 mg/kg, ip by maximal electroshock seizure threshold test relative to control. It is filed as functional.
Data set [14] deals with Mus musculus. The data set is described as follows: Anticonvulsant activity in mouse assessed as current strength required to induce tonic hind-limb extension in 50% of the animals at 30 mg/kg, ip by maximal electroshock seizure threshold test (reference value: 6.05 to 8.13 mA). In kind it is functional.
Data set [15] concerns Mus musculus. As to the kind of experiment: Anticonvulsant activity in mouse assessed as protection against subcutaneous pentylenetetrazole-induced seizures at 100 mg/kg, ip measured for 30 mins post pentylenetetrazole challenge at 0.5 hrs after compound dosing relative to control. It is filed as functional.
Data set [16] has as its system Mus musculus. As to the kind of experiment: Anticonvulsant activity in mouse assessed as protection against subcutaneous pentylenetetrazole-induced seizures by measuring latency time of tonic seizures at 100 mg/kg, ip measured for 30 mins post pentylenetetrazole challenge at 0.5 hrs after compound dosing (reference value: 562.8 to 614.9 secs). It is filed as functional.

In data set [17] the test system is Mus musculus. The data set is described as follows: Anticonvulsant activity in ip dosed mouse assessed as protection against maximal electroshock-induced seizures. In kind it is functional. In short, it runs like this: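 Mice were dosed ip. Maximal seizures were induced by auricular electrodes (25 mA, 500 V, 50 Hz, 0.2 s). Absence of hind-limb tonic extension counted as protection. […] Motor impairment was scored on a 10 rpm rotarod, giving TD50 the same way.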

The test system of data set [18] is SH-SY5Y. The data set is described as follows: Potentiation of H2O2-induced cytotoxicity against human SH-SY5Y cells at 10^-6 to 10^-5 M after 24 hrs by MTT assay. In kind it is cell-based.
The subject of data set [19] is Mus musculus. As to the kind of experiment: Toxicity in mouse at 60 mg/kg, ip measured during maximal electroshock seizure test. It is filed as organism-based. The note with it: in vivo.
The subject of data set [20] is SH-SY5Y. As to the kind of experiment: Potentiation of H2O2-induced cytotoxicity against human SH-SY5Y cells at 10^-8 to 10^-6 M after 72 hrs by LDH release assay. In kind it is cell-based. In short, it runs like this:
as §1

The subject of data set [21] is Mus musculus. The data set is described as follows: Toxicity in mouse assessed as effect on spontaneous activity at 69 mg/kg, ip measured for 30 mins by photoresistor actometer relative to control. It is filed as organism-based. The note with it: in vivo, 0.5 h. Summed up: (§4)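 Mice dosed ip; locomotor activity by photoresistor actometers counting light-beam interruptions. Each mouse was habituated 30 min in a cage, then crossings were counted over a 30 min session. Data are mean ± SEM and % change vs control; unpaired t test.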

Data set [22] deals with Mus musculus. As to the kind of experiment: Toxicity in mouse at 80 mg/kg, ip measured during maximal electroshock seizure test. It is filed as organism-based. The note with it: in vivo.
A short description of data set [23]: Neurotoxicity in ip dosed mouse assessed as motor impairment measured for one min by rotarod test. The note with it: in vivo. In kind it is toxicity, organism-based. Summed up:
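Mice trained on an accelerating rotarod, then tested at least 24 h later after ip pretreatment, on a rod turning at 10 rpm. Neurotoxicity was scored as failure to stay on the rod for one minute. Read-out is mice impaired over mice tested.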

Data set [24] concerns Mus musculus. The data set is described as follows: Analgesic activity in mouse assessed as decrease in time of paw licking during phase 1 at 69 mg/kg, ip measured for 5 mins by formalin test relative to control. In kind it is functional. Further details: scale not given: the % may be the effect or the level left. In short, it runs like this:
as §3

Data set [25] concerns Mus musculus. The data set is described as follows: Analgesic activity in mouse assessed as decrease in time of paw licking during phase 2 at 21 mg/kg, ip measured for 15 to 30 mins by formalin test relative to control. In kind it is functional. Further details: scale not given: the % may be the effect or the level left. Summed up: as §3
In data set [26] the test system is Mus musculus. The data set is described as follows: Anticonvulsant activity in mouse assessed as current strength required to induce tonic hind-limb extension in 50% of the animals at 10 mg/kg, ip by maximal electroshock seizure threshold test (reference value: 6.05 to 8.13 mA). It is filed as functional.
The subject of data set [27] is Mus musculus. The data set is described as follows: Toxicity in mouse assessed as effect on spontaneous activity at 21 mg/kg, ip measured for 30 mins by photoresistor actometer relative to control. The note with it: in vivo, 0.5 h. In kind it is organism-based. In short, it runs like this:
as §4

Data set [28] concerns Mus musculus. As to the kind of experiment: Neurotoxicity in mouse assessed as motor impairment by measuring time of escaping from chimney at 21 mg/kg, ip measured for 60 secs (reference value: 8.87 +/- 1.79 secs). It is filed as toxicity, organism-based. The note with it: in vivo, 1 min. In short, it runs like this:
as §2

Data set [29] has as its system Mus musculus. As to the kind of experiment: Neurotoxicity in mouse assessed as motor impairment by measuring loss of coordination at 21 mg/kg, ip measured for 60 secs by chimney test relative to control. It is filed as toxicity, organism-based. The note with it: in vivo, 1 min. In short, it runs like this:
as §2

For data set [30], the system named is Mus musculus. As to the kind of experiment: Analgesic activity in mouse assessed as decrease in time of paw licking during phase 1 at 21 mg/kg, ip measured for 5 mins by formalin test relative to control. It is filed as functional. Further details: scale not given: the % may be the effect or the level left. In short, it runs like this:
as §3

For data set [31], the system named is Mus musculus. As to the kind of experiment: Anticonvulsant activity in mouse assessed as increase in electroconvulsive threshold at 10 mg/kg, ip by maximal electroshock seizure threshold test relative to control. In kind it is functional.

Calls of active or inactive are those of the source.

As for `Cc1cccc(OCCOCCN2CCCC(O)C2)c1C.Cl` (stereo not drawn), the Activity result is “Non-Toxic” with SH-SY5Y [1]; “Non-Toxic” with HepG2 [2]; “Toxic” in the data set with SH-SY5Y [4]; “Non-Toxic” with Mus musculus [5]; 0% with Mus musculus [6]; “Non-Toxic” in data set [7]. Further, the Activity result with SH-SY5Y [9] is “Non-Toxic”; with Mus musculus [11], 64.59%; in the data set on HepG2 [12], “Non-Toxic”; in the data set on Mus musculus [13], 75.03%; in the data set on Mus musculus [14] it was 13.18 mA; in the data set on SH-SY5Y [18], “Toxic”. In addition, the Activity entry with Mus musculus [19] is given as “Non-Toxic”; in the data set on SH-SY5Y [20], “Non-Toxic”; with Mus musculus [21], 14.98%; with Mus musculus [22], “Non-Toxic”; in the data set on Mus musculus [24] it was 13.74%. Further, the outcome in the data set with Mus musculus [3] was Active. The selectivity ratio in data set [8] worked out at 1.77. Further, the Time with Mus musculus [10] is recorded as 4.75 s; with Mus musculus [16], 564.8 s. Also, the result in the data set with Mus musculus [15] was inactive. In addition, in the data set with Mus musculus [17], the ED50 – broadly, the dose at which the effect has come halfway, by size or by number of responders – was 68.7 mg/kg. In data set [23], the TD50 (as a rule, the dose at which the toxic effect under study appears in half of the subjects) at 1 min was determined as 122 mg/kg.
On to `Cc1cc(C)c(OCCCN2CCC(O)CC2)c(C)c1`, for which the Activity result in the data set on HepG2 [2] is “Non-Toxic”; with Mus musculus [25] it was 4.87%; in the data set on Mus musculus [5], “Non-Toxic”; in the data set with Mus musculus [26] it was 9.15 mA; in data set [7], “Non-Toxic”; in the data set with Mus musculus [27], 19.76%. For the same molecule, the Activity result is on record as “Non-Toxic” in the data set with HepG2 [12], 0% in the data set with Mus musculus [29], 27.01% with Mus musculus [30] and 12.55% with Mus musculus [31]. Besides, in the data set with Mus musculus [3], the outcome was Active. Moreover, the Time in the data set on Mus musculus [28] was found to be 6.5 s; in the data set with Mus musculus [16], 275.4 s. The outcome in the data set on Mus musculus [15] was inactive.

Source of the values: ChEMBL document CHEMBL4261484, “Design, synthesis and anticonvulsant-analgesic activity of new N-[(phenoxy)alkyl]- and N-[(phenoxy)ethoxyethyl]aminoalkanols” (Medchemcomm, 2017).
